Laboratory results: ChEMBL document CHEMBL1250434, “A novel achiral seco-cyclopropylpyrido[e]indolone (CPyI) analog of CC-1065 and the duocarmycins: synthesis, DNA interactions, in vivo anticancer and anti-parasitic evaluation” (Bioorg Med Chem, 2010)

Columns and labels:
L1210 = experiment: Cytotoxicity against mouse L1210 cells after 3 days by MTT assay; format: functional, cell-based; conditions: L1210, 72 h
Procedure, shortened: (§1)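 Murine tumour cells under continuous drug exposure for 3 days. Growth inhibition measured by MTT assay. IC50 is the concentration inhibiting growth by 50%.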

[1] = Cytotoxicity against mouse B16F0 cells after 3 days by MTT assay; format: functional, cell-based; conditions: B16F0, 72 h; procedure, shortened: as §1

`COc1cc2cc(C(=O)Nc3cc(O)c4ccccc4c3CCCl)[nH]c2c(OC)c1OC` showed an IC50 (L1210) of 180 nM and an IC50 [1] of 150 nM.
`COc1cc2cc(C(=O)N3CC(CCl)c4c3cc(O)c3ccccc43)[nH]c2c(OC)c1OC` (stereo not drawn) showed an IC50 [1] of 78 nM.
